For assay [1], the target named is T1, Retinoic acid receptor alpha (Homo sapiens) (UniProt P10276).
T1 sequence (whole entry): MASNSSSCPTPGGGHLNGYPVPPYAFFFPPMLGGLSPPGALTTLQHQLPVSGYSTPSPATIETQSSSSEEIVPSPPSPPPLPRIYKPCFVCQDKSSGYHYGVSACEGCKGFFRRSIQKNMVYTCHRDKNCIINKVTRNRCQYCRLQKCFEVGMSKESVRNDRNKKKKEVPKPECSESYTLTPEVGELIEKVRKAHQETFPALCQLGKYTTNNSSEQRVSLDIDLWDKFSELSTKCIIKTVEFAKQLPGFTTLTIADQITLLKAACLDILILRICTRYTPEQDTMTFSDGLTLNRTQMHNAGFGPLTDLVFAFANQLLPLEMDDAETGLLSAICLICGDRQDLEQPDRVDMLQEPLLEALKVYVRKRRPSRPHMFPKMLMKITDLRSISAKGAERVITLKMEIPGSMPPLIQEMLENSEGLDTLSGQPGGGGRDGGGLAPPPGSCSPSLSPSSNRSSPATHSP
Briefly: Antagonist activity at Gal4-fused RARalpha (unknown origin) transfected in HEK293 cells assessed as ATRA-induced transcriptional activity at 4 uM by luciferase/beta-galactosidase reporter gene assay relative to ATRA-treated control. The assay is classed as cell-based. Set-up: scale not given: the % may be the effect or the level left. The essentials: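 Same Gal4-RARα HEK-293 UAS-luciferase system, stimulated with 0.1 µM atRA alone or with 4 µM compound (40-fold molar excess); 1 µM UVI2024 served as control antagonist. Background-subtracted luciferase was normalized to β-galactosidase and given as percent of atRA-stimulated cells. Data: 2–3 experiments, triplicate.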
On the technique in general: In a reporter assay the amount or activity of a reporter protein is the signal.

A short description of assay [2]: Cytotoxicity against human Jurkat T cells assessed as cell viability after 24 hrs by CellTiter-Glo assay. It counts as functional, cell-based. The essentials: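 Jurkat cells were seeded the day before treatment in RPMI with 0.5% FBS (10,000 cells/well). They were treated in triplicate across an 8-point dose series starting at 10 µM, with DMSO ≤0.1% as solvent control. ATP was measured by CellTiter-Glo luminescence after 24 h; a time-0 reading separated cytostatic from cytotoxic effects. IC50 was fitted from the curve.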
For orientation: Cellular ATP, detected with luciferase, serves as a proxy for viable cell number.

Assay [3] deals with T2, Inhibitor of nuclear factor kappa-B kinase subunit epsilon (Homo sapiens) (UniProt Q14164).
T2 sequence (whole entry): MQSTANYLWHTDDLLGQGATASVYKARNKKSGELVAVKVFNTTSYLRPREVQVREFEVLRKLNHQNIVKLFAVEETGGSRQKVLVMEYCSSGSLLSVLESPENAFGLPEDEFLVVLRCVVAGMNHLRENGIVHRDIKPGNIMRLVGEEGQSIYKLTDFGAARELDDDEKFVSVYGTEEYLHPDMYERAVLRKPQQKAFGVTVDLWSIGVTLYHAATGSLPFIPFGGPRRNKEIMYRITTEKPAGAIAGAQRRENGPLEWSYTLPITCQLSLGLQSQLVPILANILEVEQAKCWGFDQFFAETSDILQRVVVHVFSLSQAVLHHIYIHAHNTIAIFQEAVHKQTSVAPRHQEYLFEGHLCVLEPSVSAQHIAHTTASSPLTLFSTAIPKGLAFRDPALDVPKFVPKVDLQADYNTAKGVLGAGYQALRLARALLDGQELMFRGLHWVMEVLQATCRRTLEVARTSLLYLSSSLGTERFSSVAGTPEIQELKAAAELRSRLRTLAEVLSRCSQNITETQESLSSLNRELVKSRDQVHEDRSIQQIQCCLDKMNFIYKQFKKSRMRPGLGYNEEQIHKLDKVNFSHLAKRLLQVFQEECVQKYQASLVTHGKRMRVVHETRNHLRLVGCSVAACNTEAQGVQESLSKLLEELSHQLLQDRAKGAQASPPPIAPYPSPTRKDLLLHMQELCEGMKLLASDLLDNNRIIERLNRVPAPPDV
Briefly: Inhibition of recombinant IKKepsilon (unknown origin) using ulight-rpS6 as substrate at 20 uM after 2 hrs by LANCE ultra TR-FRET assay relative to control. (Time-resolved FRET reads energy transfer from a long-lived donor to a nearby acceptor.)

Assay [4] deals with T1, Retinoic acid receptor alpha (Homo sapiens). Briefly: Agonist activity at Gal4-fused RARalpha (unknown origin) transfected in HEK293 cells assessed as induction of transcriptional activity at 4 uM after 6 hrs by luciferase/beta-galactosidase reporter gene assay relative to control. It counts as cell-based. In a few lines:
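Gal4-RARα or Gal4-RXRα (10 ng) plus 2 ng β-galactosidase vector, calcium phosphate transfection into HEK-293 cells carrying a 5×UAS luciferase reporter. After 16 h, cells were washed and given 5% charcoal-treated FBS medium, then rested 2 h. Stimulation was with 4 µM compound or 0.1% DMSO; controls were 1 µM atRA (RARα) or 1 µM CD3254 (RXRα). Harvest was at 6 h (RARα) or 24 h (RXRα). Luciferase/β-gal ratio was expressed as fold over unstimulated cells. Data: 2 experiments, triplicate.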

For assay [5], the target named is T3, Inhibitor of nuclear factor kappa-B kinase subunit beta (Homo sapiens, UniProt O14920).
T3 sequence (O14920 whole entry): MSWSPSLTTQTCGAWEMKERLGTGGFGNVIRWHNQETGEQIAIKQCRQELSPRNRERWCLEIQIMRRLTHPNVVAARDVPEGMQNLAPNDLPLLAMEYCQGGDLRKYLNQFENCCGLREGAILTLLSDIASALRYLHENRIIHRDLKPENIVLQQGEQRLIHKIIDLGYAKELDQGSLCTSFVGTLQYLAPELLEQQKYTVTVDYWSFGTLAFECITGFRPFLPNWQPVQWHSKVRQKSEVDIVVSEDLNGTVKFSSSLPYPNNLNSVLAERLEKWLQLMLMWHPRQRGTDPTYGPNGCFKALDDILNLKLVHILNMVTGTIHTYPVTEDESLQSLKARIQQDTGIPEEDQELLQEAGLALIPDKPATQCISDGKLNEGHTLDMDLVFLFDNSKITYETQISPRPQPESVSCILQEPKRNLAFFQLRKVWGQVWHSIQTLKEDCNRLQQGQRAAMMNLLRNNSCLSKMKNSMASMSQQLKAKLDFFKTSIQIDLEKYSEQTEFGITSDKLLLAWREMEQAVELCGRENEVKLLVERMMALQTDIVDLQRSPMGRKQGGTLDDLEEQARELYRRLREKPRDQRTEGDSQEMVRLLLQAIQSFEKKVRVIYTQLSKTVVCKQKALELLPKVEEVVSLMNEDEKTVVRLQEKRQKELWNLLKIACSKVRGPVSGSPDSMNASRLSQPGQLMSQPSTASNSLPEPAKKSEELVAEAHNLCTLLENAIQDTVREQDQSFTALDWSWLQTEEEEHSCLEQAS
Briefly: Inhibition of recombinant IKKbeta (unknown origin) using ulight-IkappaomegaBalpha as substrate after 1 hr by LANCE ultra TR-FRET assay.

The record followed here is ChEMBL document CHEMBL3112476, “Inhibition of IκB kinase-β and IκB kinase-α by heterocyclic adamantyl arotinoids” (Bioorg Med Chem, 2014).

The IC50 is the midpoint of a concentration-inhibition curve. The term inhibition denotes the percentage by which the read-out fell short of the control. Regarding `CC(=O)NCCCOc1cc(/C=C/C(=O)O)ccc1-c1cc(C23CC4CC(CC(C4)C2)C3)c(O)cc1C`, the Activity in assay [1] worked out at 70%. Also, the IC50 in assay [2] was 2.61 µM. Also, the inhibition in assay [3] was determined as 5.2%.

With `COc1nc(-c2ccc(C(=O)O)cc2)cnc1-c1ccc(O)c(C23CC4CC(CC(C4)C2)C3)c1`, in assay [1], the Activity came out at 95.4%. The fold change (FC) in assay [4] came to 1.9. Also, the IC50 worked out at 3.13 µM in assay [2] and 7.81 µM in assay [5]. Also, the inhibition in assay [3] worked out at 26.1%.

In the case of `COc1nc(/C=C/C(=O)O)cnc1-c1ccc(O)c(C23CC4CC(CC(C4)C2)C3)c1`, in assay [1], the Activity was 93.2%. Besides, in assay [2], the IC50 is 5.01 µM. The inhibition in assay [3] amounted to 7.8%.

`COCCOCOc1cc(C)c(-c2ccc3cc(C(=O)O)ccc3c2Cl)cc1C12CC3CC(CC(C3)C1)C2`: the Activity in assay [1] worked out at 82.7%. Besides, the IC50 in assay [2] turned out to be 5.62 µM; in assay [5], 7.06 µM. In addition, the inhibition in assay [3] worked out at 13.7%.

With `COc1nc(/C=C/C(=O)O)cnc1-c1cc(C23CC4CC(CC(C4)C2)C3)c(O)cc1C`, the Activity in assay [1] was determined as 89%. Moreover, the IC50 in assay [2] stood at 5.38 µM. Besides, the inhibition in assay [3] stood at 6.7%.

On to `COCCOCOc1ccc(-c2ncc(-c3ccc(C(=O)O)cc3)s2)cc1C12CC3CC(CC(C3)C1)C2`, for which the Activity in assay [1] came to 92.4%. For the same molecule, in assay [4], the fold change (FC) was 1.2. The IC50 in assay [5] was 5.16 µM. The inhibition in assay [3] was determined as 25.3%.

For the molecule `COCCOCOc1ccc(-c2ncc(/C=C/C(=O)O)nc2OC)cc1C12CC3CC(CC(C3)C1)C2`, the Activity in assay [1] was 78.7%. For the same molecule, in assay [4], the fold change (FC) is 1.1. Besides, the inhibition in assay [3] was determined as 9.4%.

With `Cc1cc(O)c(C23CC4CC(CC(C4)C2)C3)cc1-c1ccc2cc(C(=O)O)ccc2c1Cl`, the Activity in assay [1] was 90%. The IC50 in assay [2] came out at 2.19 µM; in assay [5] it was 4.75 µM. In addition, in assay [3], the inhibition turned out to be 41.5%.

`COCCOCOc1cc(C)c(-c2ccc(CC(=O)O)cc2Cl)cc1C12CC3CC(CC(C3)C1)C2`: the Activity in assay [1] amounted to 74.1%. Besides, in assay [4], the fold change (FC) came out at 1.3. Also, in assay [3], the inhibition came out at 0%.

Turning to `COCCOCOc1ccc(-c2ncc(-c3ccc(C(=O)O)cc3)nc2OC)cc1C12CC3CC(CC(C3)C1)C2`, the Activity in assay [1] is 109%. Also, the fold change (FC) in assay [4] worked out at 1.1. Further, the inhibition in assay [3] was 18.8%.

Regarding `Cc1cc(O)c(C23CC4CC(CC(C4)C2)C3)cc1-c1ccc(CC(=O)O)cc1Cl`, the Activity in assay [1] amounted to 79.7%. For the same molecule, the IC50 in assay [2] is 3.98 µM. The inhibition in assay [3] is 8.5%.

Consider `Cc1cc(O)c(C23CC4CC(CC(C4)C2)C3)cc1-c1ncc(/C=C/C(=O)O)s1`, for which, in assay [1], the Activity was found to be 87.3%. In assay [4], the fold change (FC) was determined as 1. For the same molecule, in assay [3], the inhibition is 0%.

On to `COCCOCOc1cc(C)c(-c2ccc(/C=C/C(=O)O)cc2Cl)cc1C12CC3CC(CC(C3)C1)C2`, for which, in assay [1], the Activity came to 61.5%. Moreover, the fold change (FC) in assay [4] stood at 1.8. Also, in assay [3], the inhibition came out at 2.9%.

On to `COCCOCOc1cc(C)c(-c2ncc(-c3ccc(C(=O)O)cc3)s2)cc1C12CC3CC(CC(C3)C1)C2`, for which the Activity in assay [1] was 61.6%. Besides, the figures for the IC50 in assay [2] and in assay [5] were 5.71 µM and 4.43 µM, respectively. Besides, the inhibition in assay [3] is 17%.

Regarding `Cc1cc(O)c(C23CC4CC(CC(C4)C2)C3)cc1-c1ccc(/C=C/C(=O)O)cc1Cl`, the Activity in assay [1] was 67.1%. Moreover, in assay [2], the IC50 amounted to 4.04 µM. Also, in assay [3], the inhibition was found to be 11.9%.

Turning to `COCCOCOc1cc(C)c(-c2ncc(/C=C/C(=O)O)nc2OC)cc1C12CC3CC(CC(C3)C1)C2`, the Activity in assay [1] is 99.5%. The fold change (FC) in assay [4] came to 0.8. Also, the inhibition in assay [3] is 5.9%.

Consider `COCCOCOc1cc(C)c(-c2ncc(/C=C/C(=O)O)s2)cc1C12CC3CC(CC(C3)C1)C2`, for which the Activity in assay [1] came to 75.3%. For the same molecule, the fold change (FC) in assay [4] amounted to 1.9. The inhibition in assay [3] was found to be 11.1%.

With `COCCOCOc1ccc(-c2ncc(/C=C/C(=O)O)s2)cc1C12CC3CC(CC(C3)C1)C2`, the Activity in assay [1] is 94.2%. In addition, the fold change (FC) in assay [4] worked out at 1. Moreover, in assay [3], the inhibition is 14.3%.

On to `Cc1cc(O)c(C23CC4CC(CC(C4)C2)C3)cc1-c1ncc(-c2ccc(C(=O)O)cc2)s1`, for which, in assay [1], the Activity is 33.2%. The IC50 in assay [2] was determined as 4.4 µM; in assay [5] it was 4.78 µM. Also, the inhibition in assay [3] came out at 0%.

As to `O=C(O)/C=C/c1cnc(-c2ccc(O)c(C34CC5CC(CC(C5)C3)C4)c2)s1`, in assay [1], the Activity is 92.4%. In assay [4], the fold change (FC) was 1.1. In addition, in assay [3], the inhibition was 0%.

Turning to `O=C(O)c1ccc(-c2cnc(-c3ccc(O)c(C45CC6CC(CC(C6)C4)C5)c3)s2)cc1`, the Activity in assay [1] stood at 66.2%. Moreover, the results for the IC50 in assay [2] and in assay [5] were 2.24 µM and 3.37 µM, respectively. In addition, the inhibition in assay [3] turned out to be 11.6%.
